In brackets after ≈: the same amount, converted by molar mass.
Experiments:
Assay type in all cases: functional
[1] = system: Aeromonas; assay: In Vitro Anti Bacterial Activity (MIC90) against 90% of tested clinical Isolates of Aeromonas species(21)
In short: (§1)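 Over 500 clinical isolates tested in total; the line gives the isolate count. MIC90 for aerobes by dilution in Mueller Hinton 2 medium, inoculum 10⁴ cells/mL, incubated 24 h at 37 °C.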

[2] = system: Acinetobacter calcoaceticus subsp. anitratus; assay: In Vitro Anti Bacterial Activity (MIC90) against 90% of tested clinical Isolates of Acinetobacter anitratus(20); in short: as §1
[3] = system: Moraxella catarrhalis; assay: In Vitro Anti Bacterial Activity (MIC90) against 90% of tested clinical Isolates of Branhamella catarrhalis(27)
[4] = system: Bacteroides fragilis; assay: In Vitro Anti Bacterial Activity (MIC90) against 90% of tested clinical Isolates of Bacteroides fragilis(15)
In short: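 Anaerobic clinical isolates. MIC90 by dilution in Wilkins-Chalgren agar, inoculum 10⁵ cells/mL, incubated 24–48 h at 37 °C.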

[5] = system: Clostridium perfringens; assay: In Vitro Anti Bacterial Activity (MIC90) against 90% of tested clinical Isolates of Clostridium perfringens(27)
In short: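 MIC90 over clinical isolates of this anaerobic species, taken from the MIC distribution. Anaerobes were tested on Wilkins-Chalgren agar with an inoculum of 10⁵ cells/mL and incubated 24–48 h at 37 °C.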

[6] = system: Citrobacter freundii; assay: In Vitro Anti Bacterial Activity (MIC90) against 90% of tested clinical Isolates of Citrobacter freundii(20); in short: as §1
[7] = system: Enterococcus faecalis; assay: In Vitro Anti Bacterial Activity (MIC90) against 90% of tested clinical Isolates of Enterococcus faecalis(47); in short: as §1
[8] = system: Enterococcus faecium; assay: In Vitro Anti Bacterial Activity (MIC90) against 90% of tested clinical Isolates of Enterococcus faecium(47); in short: as §1
[9] = system: Enterococcus faecalis; assay: In Vitro antibacterial activity against (Ef) Enterococcus faecalis ATCC 29212
In short: (§2)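 Panel of standard ATCC strains plus modified strains: methicillin-resistant, hyperpermeable, β-lactamase-producing (TEM1, TEM2, SHV) and β-lactamase-lacking. MIC determined in Mueller Hinton 2 medium, inoculum 10⁴ cells/mL, incubated 24 h at 37 °C.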

[10] = system: Escherichia coli; assay: In Vitro Anti Bacterial Activity (MIC90) against 90% of tested clinical Isolates of Escherichia coli; in short: as §1
[11] = system: Klebsiella aerogenes; assay: In Vitro Anti Bacterial Activity (MIC90) against 90% of tested clinical Isolates of Enterobacter aerogenes(19); in short: as §1
[12] = system: Escherichia coli; assay: In Vitro antibacterial activity against (Ec L) Escherichia coli […] strain; in short: as §2
[13] = system: Escherichia coli; assay: In Vitro antibacterial activity against (Ec SHV) Escherichia coli […] strain; in short: as §2
[14] = system: Escherichia coli; assay: In Vitro antibacterial activity against (Ec TEM1) Escherichia coli […] strain; in short: as §2
[15] = system: Escherichia coli; assay: In Vitro antibacterial activity against (Ec TEM2) Escherichia coli […] strain; in short: as §2
[16] = system: Escherichia coli; assay: In Vitro antibacterial activity against (Ec) Escherichia coli ATCC 25922; in short: as §2
[17] = system: Haemophilus influenzae; assay: In Vitro Anti Bacterial Activity (MIC90) against 90% of tested clinical Isolates of Haemophilus Influenzae(21)
In short: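 Clinical isolates. MIC90 in Haemophilus Test Medium Base plus Haemophilus Test Medium Supplement, inoculum 10⁴ cells/mL, incubated 24–48 h at 37 °C.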

[18] = system: Klebsiella pneumoniae; assay: In Vitro Anti Bacterial Activity (MIC90) against 90% of tested clinical Isolates of Klebsiella pneumoniae(20); in short: as §1
[19] = system: Listeria monocytogenes; assay: In Vitro Anti Bacterial Activity (MIC90) against 90% of tested clinical Isolates of Listeria monocytogenes (20); in short: as §1
[20] = system: Morganella morganii; assay: In Vitro Anti Bacterial Activity (MIC90) against 90% of tested clinical Isolates of Morganella morganii(10); in short: as §1
[21] = system: Pseudomonas aeruginosa; assay: In Vitro antibacterial activity against (Pa G242) hyperpermeable Pseudomonas aeruginosa strain; in short: as §2
[22] = system: Pseudomonas aeruginosa; assay: In Vitro antibacterial activity against (Pa) Pseudomonas aeruginosa ATCC 27853; in short: as §2
[23] = system: Pseudomonas aeruginosa; assay: In Vitro antibacterial activity against (Pa) hyperpermeable Pseudomonas aeruginosa […] strain; in short: as §2
[24] = system: Proteus vulgaris; assay: In Vitro Anti Bacterial Activity (MIC90) against 90% of tested clinical Isolates of Proteus vulgaris(10); in short: as §1
[25] = system: Providencia stuartii; assay: In Vitro Anti Bacterial Activity (MIC90) against 90% of tested clinical Isolates of Providencia stuartii(10); in short: as §1
[26] = system: Providencia rettgeri; assay: In Vitro Anti Bacterial Activity (MIC90) against 90% of tested clinical Isolates of Providencia rettgeri(10); in short: as §1
[27] = system: Proteus mirabilis; assay: In Vitro Anti Bacterial Activity (MIC90) against 90% of tested clinical Isolates of Proteus mirabilis(16); in short: as §1
[28] = system: Pseudomonas aeruginosa; assay: In Vitro Anti Bacterial Activity (MIC90) against 90% of tested clinical Isolates of Pseudomonas aeruginosa(11); in short: as §1
[29] = system: Staphylococcus epidermidis; assay: In Vitro Anti Bacterial Activity (MIC90) against 90% of tested clinical Isolates of Staphylococcus epidermidis (13); in short: as §1
[30] = system: Streptococcus agalactiae; assay: In Vitro Anti Bacterial Activity (MIC90) against 90% of tested clinical Isolates of Streptococcus agalactiaeB(21)
[31] = system: Staphylococcus aureus; assay: In Vitro Anti Bacterial Activity (MIC90) against 90% of tested clinical Isolates of Staphylococcus aureus MS (6); in short: as §1
[32] = system: Staphylococcus aureus; assay: In Vitro Anti Bacterial Activity (MIC90) against 90% of tested clinical Isolates of Staphylococcus aureus MV (20)
[33] = system: Staphylococcus aureus; assay: In vitro antibacterial activity against Sa MR(I) heterogeneous methicillin resistant Staphylococcus aureus
In short: (§3)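 MIC was determined in Mueller Hinton 2 medium with an inoculum of 10⁴ cells/mL and incubation for 24 h at 37 °C. Strains: Sa(I) is S. aureus ATCC 29213; Sa MR(I) is a heterogeneous methicillin-resistant S. aureus; Sa MR(II) is a homogeneous methicillin-resistant S. aureus.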

[34] = system: Staphylococcus aureus; assay: In vitro antibacterial activity against Sa MR(II) homogeneous methicillin resistant Staphylococcus aureus; in short: as §3
[35] = system: Staphylococcus aureus; assay: In vitro antibacterial activity against Sa(I) Staphylococcus aureus ATCC 29213; in short: as §3
[36] = system: Staphylococcus aureus; assay: In vitro antibacterial activity against Sa(II) Staphylococcus aureus ATCC 25923; in short: as §2
[37] = system: Streptococcus pyogenes; assay: In Vitro Anti Bacterial Activity (MIC90) against 90% of tested clinical Isolates of Streptococcus pyogenes(31)
[38] = system: Streptococcus pneumoniae; assay: In Vitro Anti Bacterial Activity (MIC90) against 90% of tested clinical Isolates of Streptococcus pneumoniae (23)
[39] = system: Yersinia sp.; assay: In Vitro Anti Bacterial Activity (MIC90) against 90% of tested clinical Isolates of Yersinia species(20); conditions: Yersinia sp. (in: enterobacteria)
[40] = system: Stenotrophomonas maltophilia; assay: In Vitro Anti Bacterial Activity (MIC90) against 90% of tested clinical Isolates of Xanthomonas maltophilia(9); in short: as §1
[41] = system: Escherichia coli; assay: In Vitro antibacterial activity against (Ec DC2) hyperpermeable Escherichia coli strain; in short: as §2
[42] = system: Listeria monocytogenes; assay: In Vitro Anti Bacterial Activity (MIC 90) against 90% of tested clinical Isolates of Listeria monocytogenes (20); in short: as §1

Work on `C[C@@H](O)[C@H]1C(=O)N2C(C(=O)O)=C(CN3C[C@H](O)C[C@H]3C(N)=O)S[C@H]12` yielded an MIC90 [1] of 2 µg/mL (≈ 5.6 µM), an MIC90 [2] of 16 µg/mL (≈ 44.8 µM) and an MIC90 [3] of 1 µg/mL (≈ 2.8 µM). For the same molecule, the MIC90 [4] was 32 µg/mL (≈ 89.5 µM), the MIC90 [5] was 0.25 µg/mL (≈ 0.7 µM) and the MIC90 [6] was 1 µg/mL (≈ 2.8 µM). For the same molecule, the MIC90 [7] was 8 µg/mL (≈ 22.4 µM), the MIC90 [8] was > 64 µg/mL and the MIC [9] was 2 µg/mL (≈ 5.6 µM). For the same molecule, the MIC90 [10] was 0.015 µg/mL (≈ 0.042 µM), the MIC90 [11] was 16 µg/mL (≈ 44.8 µM) and the MIC [12] was 0.03 µg/mL (≈ 0.0839 µM). The MIC [13] was 0.25 µg/mL (≈ 0.7 µM), the MIC [14] was 0.12 µg/mL (≈ 0.336 µM) and the MIC [15] was 0.25 µg/mL (≈ 0.7 µM). For the same molecule, the MIC [16] was 0.03 µg/mL (≈ 0.0839 µM), the MIC90 [17] was 4 µg/mL (≈ 11.2 µM) and the MIC90 [18] was 0.5 µg/mL (≈ 1.4 µM). It also gave an MIC90 [19] of 0.12 µg/mL (≈ 0.336 µM), an MIC90 [20] of 8 µg/mL (≈ 22.4 µM) and an MIC [21] of 0.06 µg/mL (≈ 0.168 µM). For the same molecule, the MIC [22] was > 64 µg/mL, the MIC [23] was 0.2 µg/mL (≈ 0.56 µM) and the MIC90 [24] was 4 µg/mL (≈ 11.2 µM). The MIC90 [25] was 4 µg/mL (≈ 11.2 µM), the MIC90 [26] was 4 µg/mL (≈ 11.2 µM) and the MIC90 [27] was 4 µg/mL (≈ 11.2 µM). For the same molecule, the MIC90 [28] was > 64 µg/mL, the MIC90 [29] was 1 µg/mL (≈ 2.8 µM) and the MIC90 [30] was 0.06 µg/mL (≈ 0.168 µM). For the same molecule, the MIC90 [31] was 0.12 µg/mL (≈ 0.336 µM), the MIC90 [32] was > 32 µg/mL and the MIC [33] was 0.25 µg/mL (≈ 0.7 µM). It also gave an MIC [34] of 8 µg/mL (≈ 22.4 µM), an MIC [35] of 0.12 µg/mL (≈ 0.336 µM) and an MIC [36] of 0.12 µg/mL (≈ 0.336 µM). It also gave an MIC90 [37] of 0.03 µg/mL (≈ 0.0839 µM), an MIC90 [38] of 0.03 µg/mL (≈ 0.0839 µM) and an MIC90 [39] of 0.15 µg/mL (≈ 0.42 µM). For the same molecule, the MIC90 [40] was > 64 µg/mL and the MIC [41] was 0.12 µg/mL (≈ 0.336 µM).

In the case of `C[C@@H](O)[C@H]1C(=O)N2C(C(=O)O)=C(CN(C)[C@@H](C)C(N)=O)S[C@H]12`, the MIC90 [1] is reported as 2 µg/mL (≈ 6.07 µM), the MIC90 [2] is reported as 32 µg/mL (≈ 97.2 µM) and the MIC90 [3] is reported as 0.5 µg/mL (≈ 1.52 µM). It also gave an MIC90 [4] of 8 µg/mL (≈ 24.3 µM), an MIC90 [5] of 0.5 µg/mL (≈ 1.52 µM) and an MIC90 [6] of 1 µg/mL (≈ 3.04 µM). The MIC90 [7] was 8 µg/mL (≈ 24.3 µM), the MIC90 [8] was > 64 µg/mL and the MIC [9] was 4 µg/mL (≈ 12.1 µM). It also gave an MIC90 [10] of 0.25 µg/mL (≈ 0.759 µM), an MIC90 [11] of 32 µg/mL (≈ 97.2 µM) and an MIC [12] of 0.25 µg/mL (≈ 0.759 µM). The MIC [13] was 0.5 µg/mL (≈ 1.52 µM), the MIC [14] was 0.25 µg/mL (≈ 0.759 µM) and the MIC [15] was 1 µg/mL (≈ 3.04 µM). The MIC [16] was 0.25 µg/mL (≈ 0.759 µM), the MIC90 [17] was 4 µg/mL (≈ 12.1 µM) and the MIC90 [18] was 1 µg/mL (≈ 3.04 µM). For the same molecule, the MIC [21] was 0.25 µg/mL (≈ 0.759 µM), the MIC [22] was > 64 µg/mL and the MIC [23] was 1 µg/mL (≈ 3.04 µM). For the same molecule, the MIC90 [28] was > 64 µg/mL, the MIC90 [29] was 0.25 µg/mL (≈ 0.759 µM) and the MIC90 [30] was 0.06 µg/mL (≈ 0.182 µM). It also gave an MIC90 [31] of 0.12 µg/mL (≈ 0.364 µM), an MIC90 [32] of 8 µg/mL (≈ 24.3 µM) and an MIC [33] of 0.12 µg/mL (≈ 0.364 µM). For the same molecule, the MIC [34] was 2 µg/mL (≈ 6.07 µM), the MIC [35] was 0.015 µg/mL (≈ 0.0455 µM) and the MIC [36] was 0.06 µg/mL (≈ 0.182 µM). The MIC90 [37] was 0.06 µg/mL (≈ 0.182 µM), the MIC90 [38] was 0.06 µg/mL (≈ 0.182 µM) and the MIC90 [39] was 0.5 µg/mL (≈ 1.52 µM). For the same molecule, the MIC90 [40] was > 64 µg/mL, the MIC [41] was 1 µg/mL (≈ 3.04 µM) and the MIC90 [42] was 0.5 µg/mL (≈ 1.52 µM).

Reference: ChEMBL document CHEMBL1128718, “2-Substituted penems with amino acid-related side chains: synthesis and antibacterial activity of a new series of beta-lactam antibiotics” (1995)
